Results on 4 compounds are retold here after ChEMBL document CHEMBL3351294, “Discovery of a selective, substrate-competitive inhibitor of the lysine methyltransferase SETD8” (J Med Chem, 2014).

For experiment [1], the target named is T1, Histone-lysine N-methyltransferase EHMT2 (Homo sapiens, UniProt Q96KQ7).
T1 sequence (Q96KQ7 whole entry): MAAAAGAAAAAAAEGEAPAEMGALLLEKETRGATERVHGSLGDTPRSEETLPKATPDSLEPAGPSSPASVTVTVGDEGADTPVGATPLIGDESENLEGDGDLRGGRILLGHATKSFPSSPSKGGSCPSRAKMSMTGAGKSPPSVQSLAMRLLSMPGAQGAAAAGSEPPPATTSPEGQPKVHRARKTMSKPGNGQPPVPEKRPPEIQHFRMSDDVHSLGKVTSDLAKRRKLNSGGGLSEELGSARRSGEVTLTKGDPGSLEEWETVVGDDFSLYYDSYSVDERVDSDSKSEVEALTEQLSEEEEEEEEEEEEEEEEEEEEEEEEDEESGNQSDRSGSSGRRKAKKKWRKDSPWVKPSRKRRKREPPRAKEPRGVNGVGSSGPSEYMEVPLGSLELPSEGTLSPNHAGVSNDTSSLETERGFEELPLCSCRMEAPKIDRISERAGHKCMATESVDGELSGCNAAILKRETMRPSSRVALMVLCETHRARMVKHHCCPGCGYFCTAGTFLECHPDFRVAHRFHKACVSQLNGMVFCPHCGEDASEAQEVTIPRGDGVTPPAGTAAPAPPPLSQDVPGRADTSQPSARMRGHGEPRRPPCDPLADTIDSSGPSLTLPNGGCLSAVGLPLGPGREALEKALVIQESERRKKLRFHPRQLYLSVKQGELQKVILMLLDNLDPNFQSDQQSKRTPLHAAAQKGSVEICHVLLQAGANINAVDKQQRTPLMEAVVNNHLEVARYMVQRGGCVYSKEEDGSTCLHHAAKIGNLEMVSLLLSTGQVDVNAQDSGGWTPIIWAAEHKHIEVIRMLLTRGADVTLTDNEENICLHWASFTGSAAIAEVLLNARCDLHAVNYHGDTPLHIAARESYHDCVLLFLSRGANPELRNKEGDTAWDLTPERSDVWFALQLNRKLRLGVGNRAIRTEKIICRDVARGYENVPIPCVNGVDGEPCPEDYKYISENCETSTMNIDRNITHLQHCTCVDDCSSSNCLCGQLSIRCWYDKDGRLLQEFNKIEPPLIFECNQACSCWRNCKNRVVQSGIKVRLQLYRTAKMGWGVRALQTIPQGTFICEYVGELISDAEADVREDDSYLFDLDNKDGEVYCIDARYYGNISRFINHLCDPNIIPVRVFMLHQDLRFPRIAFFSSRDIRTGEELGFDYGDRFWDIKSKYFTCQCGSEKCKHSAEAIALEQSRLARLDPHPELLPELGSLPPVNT
Put plainly: Inhibition of G9a (unknown origin) assessed as incorporation of tritium-labeled methyl group to lysine or arginine residues of peptide substrate by radioactive assay. The procedure, abridged: (§1)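 Enzymes (PRMT5 as PRMT5-MEP50 complex, MLL1 as MLL1 complex) in 20 μL reactions with 3H-SAM and substrates near each enzyme's Km; compound at 100 nM to 100 μM. Stopped with 7.5 M guanidine HCl, diluted in 20 mM Tris pH 8.0, incubated 1 h on streptavidin FlashPlate, read as CPM. No-compound CPM was 100% activity; no-enzyme CPM was 0% background.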

The target in experiment [2] is Histone-lysine N-methyltransferase SETDB1 (Homo sapiens, UniProt Q15047). Put plainly: Inhibition of SETDB1 (unknown origin) assessed as incorporation of tritium-labeled methyl group to lysine or arginine residues of peptide substrate by radioactive assay. Summed up: as §1
Experiment [3] has as its target T2, Histone-lysine N-methyltransferase EHMT1 (Homo sapiens, UniProt Q9H9B1).
T2 sequence (Q9H9B1 whole entry): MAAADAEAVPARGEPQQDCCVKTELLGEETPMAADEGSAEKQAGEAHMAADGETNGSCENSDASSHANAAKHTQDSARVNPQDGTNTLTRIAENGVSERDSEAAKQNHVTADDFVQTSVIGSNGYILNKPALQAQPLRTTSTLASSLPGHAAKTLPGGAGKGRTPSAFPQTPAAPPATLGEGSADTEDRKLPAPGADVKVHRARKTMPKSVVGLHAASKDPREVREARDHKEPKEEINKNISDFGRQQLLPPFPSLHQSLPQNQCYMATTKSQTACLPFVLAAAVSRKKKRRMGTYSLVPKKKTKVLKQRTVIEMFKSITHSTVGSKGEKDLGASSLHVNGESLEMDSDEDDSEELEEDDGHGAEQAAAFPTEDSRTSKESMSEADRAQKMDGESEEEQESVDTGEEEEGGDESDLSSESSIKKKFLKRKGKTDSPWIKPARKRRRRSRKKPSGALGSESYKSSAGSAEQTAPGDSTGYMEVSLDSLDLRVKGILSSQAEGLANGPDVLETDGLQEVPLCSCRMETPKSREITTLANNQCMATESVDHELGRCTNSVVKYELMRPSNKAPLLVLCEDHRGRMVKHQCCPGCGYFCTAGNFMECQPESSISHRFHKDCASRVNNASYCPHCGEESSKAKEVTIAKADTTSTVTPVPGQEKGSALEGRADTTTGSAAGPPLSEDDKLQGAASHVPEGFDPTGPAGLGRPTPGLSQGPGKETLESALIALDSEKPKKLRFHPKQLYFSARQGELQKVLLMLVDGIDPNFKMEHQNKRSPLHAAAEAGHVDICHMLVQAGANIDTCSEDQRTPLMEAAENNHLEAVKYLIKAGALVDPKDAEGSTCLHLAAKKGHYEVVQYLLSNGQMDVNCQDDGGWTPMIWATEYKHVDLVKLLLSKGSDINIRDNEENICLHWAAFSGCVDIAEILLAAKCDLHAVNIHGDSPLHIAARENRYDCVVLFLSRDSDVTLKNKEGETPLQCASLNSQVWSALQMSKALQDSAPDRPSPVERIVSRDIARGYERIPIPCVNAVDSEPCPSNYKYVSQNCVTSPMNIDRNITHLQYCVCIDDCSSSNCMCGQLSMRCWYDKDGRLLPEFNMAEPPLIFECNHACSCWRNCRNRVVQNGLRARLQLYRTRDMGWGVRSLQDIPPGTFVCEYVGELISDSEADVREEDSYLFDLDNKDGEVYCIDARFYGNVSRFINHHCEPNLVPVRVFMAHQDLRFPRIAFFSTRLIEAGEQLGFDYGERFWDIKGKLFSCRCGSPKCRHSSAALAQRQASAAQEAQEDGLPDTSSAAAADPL
Put plainly: Inhibition of GLP (unknown origin) assessed as incorporation of tritium-labeled methyl group to lysine or arginine residues of peptide substrate by radioactive assay. Summed up:
as §1

For experiment [4], the target named is Histone-lysine N-methyltransferase SUV39H2 (Homo sapiens, UniProt Q9H5I1). Put plainly: Inhibition of SUV39H2 (unknown origin) assessed as incorporation of tritium-labeled methyl group to lysine or arginine residues of peptide substrate by radioactive assay. The procedure, abridged:
as §1

The target in experiment [5] is T3, Histone-lysine N-methyltransferase SETD7 (Homo sapiens, UniProt Q8WTS6).
T3 sequence (Q8WTS6 whole entry): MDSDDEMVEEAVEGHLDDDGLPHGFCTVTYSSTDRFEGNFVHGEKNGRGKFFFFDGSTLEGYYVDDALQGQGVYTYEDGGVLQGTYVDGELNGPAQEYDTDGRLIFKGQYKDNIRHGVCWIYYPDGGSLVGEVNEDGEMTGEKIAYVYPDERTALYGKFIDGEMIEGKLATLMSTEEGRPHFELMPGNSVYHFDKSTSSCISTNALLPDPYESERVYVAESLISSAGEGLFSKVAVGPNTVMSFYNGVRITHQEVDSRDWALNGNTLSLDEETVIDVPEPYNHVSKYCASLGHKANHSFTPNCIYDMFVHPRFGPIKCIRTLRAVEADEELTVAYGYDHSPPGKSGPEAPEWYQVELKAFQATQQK
Put plainly: Inhibition of SETD7 (unknown origin) assessed as incorporation of tritium-labeled methyl group to lysine or arginine residues of peptide substrate by radioactive assay. The procedure, abridged:
as §1

The target of experiment [6] is Protein arginine N-methyltransferase 3 (Homo sapiens, UniProt O60678). Put plainly: Inhibition of PRMT3 (unknown origin) assessed as incorporation of tritium-labeled methyl group to lysine or arginine residues of peptide substrate by radioactive assay. Summed up:
as §1

Experiment [7] addresses Protein arginine N-methyltransferase 5 (Homo sapiens, UniProt O14744). Put plainly: Inhibition of PRMT5 (unknown origin) assessed as incorporation of tritium-labeled methyl group to lysine or arginine residues of peptide substrate by radioactive assay. Summed up:
as §1

For experiment [8], the target named is Protein arginine N-methyltransferase 1 (Homo sapiens, UniProt Q99873). Put plainly: Inhibition of PRMT1 (unknown origin) assessed as incorporation of tritium-labeled methyl group to lysine or arginine residues of peptide substrate by radioactive assay. The procedure, abridged:
as §1

Experiment [9] addresses Histone-lysine N-methyltransferase KMT5B (Homo sapiens, UniProt Q4FZB7). Put plainly: Inhibition of SUV420H1 (unknown origin) assessed as incorporation of tritium-labeled methyl group to lysine or arginine residues of peptide substrate by radioactive assay. The procedure, abridged:
as §1

Experiment [10] concerns the target Histone-lysine N-methyltransferase KMT5C (Homo sapiens, UniProt Q86Y97). Put plainly: Inhibition of SUV420H2 (unknown origin) assessed as incorporation of tritium-labeled methyl group to lysine or arginine residues of peptide substrate by radioactive assay. The procedure, abridged: as §1
In experiment [11] the target is N-lysine methyltransferase SMYD2 (Homo sapiens, UniProt Q9NRG4). Put plainly: Inhibition of SMYD2 (unknown origin) assessed as incorporation of tritium-labeled methyl group to lysine or arginine residues of peptide substrate by radioactive assay. The procedure, abridged: as §1
For experiment [12], the target named is DNA (cytosine-5)-methyltransferase 1 (Homo sapiens, UniProt P26358). Put plainly: Inhibition of DNMT1 (unknown origin) assessed as using dsDNA substrate by radioactive assay.
The target in experiment [13] is Histone-lysine N-methyltransferase 2A (Homo sapiens, UniProt Q03164). Put plainly: Inhibition of MLL1 (unknown origin) assessed as incorporation of tritium-labeled methyl group to lysine or arginine residues of peptide substrate by radioactive assay. The procedure, abridged: as §1
The target in experiment [14] is Histone-lysine N-methyltransferase, H3 lysine-79 specific (Homo sapiens, UniProt Q8TEK3). Put plainly: Inhibition of DOT1L (unknown origin) by filter-based assay. Summed up: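 Filter-format tritium assay: 20 μL reaction with 3H-SAM and substrates near Km, compound at 100 nM to 100 μM, incubated 1 h at room temperature. Precipitated with 10% TCA on filter plates, washed twice with 10% TCA and once with ethanol, scintillant added, CPM counted. No-compound CPM was 100% activity; no-enzyme CPM was 0%.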

Experiment [15] deals with T4, N-lysine methyltransferase KMT5A (Homo sapiens, UniProt Q9NQR1).
T4 sequence (Q9NQR1 whole entry): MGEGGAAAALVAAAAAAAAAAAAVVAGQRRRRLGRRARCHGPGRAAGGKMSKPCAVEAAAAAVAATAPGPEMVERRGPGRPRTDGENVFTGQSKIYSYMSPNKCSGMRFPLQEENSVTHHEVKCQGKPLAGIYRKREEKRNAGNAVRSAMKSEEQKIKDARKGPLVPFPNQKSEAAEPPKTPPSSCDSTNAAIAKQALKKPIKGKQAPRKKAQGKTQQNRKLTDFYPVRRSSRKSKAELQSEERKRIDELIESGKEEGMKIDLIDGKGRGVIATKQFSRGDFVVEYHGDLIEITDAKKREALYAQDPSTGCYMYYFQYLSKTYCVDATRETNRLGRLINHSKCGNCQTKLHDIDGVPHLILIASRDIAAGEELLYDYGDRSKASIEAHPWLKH

Experiment [16] deals with T4, N-lysine methyltransferase KMT5A. This is another data set of the same source.

Structures are written as SMILES.

Histone-lysine N-methyltransferase KMT5C, sequence (Q86Y97 whole entry): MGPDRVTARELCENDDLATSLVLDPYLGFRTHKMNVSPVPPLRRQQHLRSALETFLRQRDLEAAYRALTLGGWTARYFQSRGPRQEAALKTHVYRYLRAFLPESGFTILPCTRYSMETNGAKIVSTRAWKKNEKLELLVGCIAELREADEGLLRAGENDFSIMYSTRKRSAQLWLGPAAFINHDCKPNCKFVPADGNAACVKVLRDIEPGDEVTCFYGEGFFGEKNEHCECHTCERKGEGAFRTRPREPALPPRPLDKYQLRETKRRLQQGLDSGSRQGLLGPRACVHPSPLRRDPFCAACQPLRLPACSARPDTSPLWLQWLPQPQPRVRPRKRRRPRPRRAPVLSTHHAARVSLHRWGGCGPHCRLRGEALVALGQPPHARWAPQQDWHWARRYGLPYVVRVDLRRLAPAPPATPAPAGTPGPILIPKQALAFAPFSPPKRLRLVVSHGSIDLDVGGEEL
Histone-lysine N-methyltransferase KMT5B, sequence (Q4FZB7 whole entry): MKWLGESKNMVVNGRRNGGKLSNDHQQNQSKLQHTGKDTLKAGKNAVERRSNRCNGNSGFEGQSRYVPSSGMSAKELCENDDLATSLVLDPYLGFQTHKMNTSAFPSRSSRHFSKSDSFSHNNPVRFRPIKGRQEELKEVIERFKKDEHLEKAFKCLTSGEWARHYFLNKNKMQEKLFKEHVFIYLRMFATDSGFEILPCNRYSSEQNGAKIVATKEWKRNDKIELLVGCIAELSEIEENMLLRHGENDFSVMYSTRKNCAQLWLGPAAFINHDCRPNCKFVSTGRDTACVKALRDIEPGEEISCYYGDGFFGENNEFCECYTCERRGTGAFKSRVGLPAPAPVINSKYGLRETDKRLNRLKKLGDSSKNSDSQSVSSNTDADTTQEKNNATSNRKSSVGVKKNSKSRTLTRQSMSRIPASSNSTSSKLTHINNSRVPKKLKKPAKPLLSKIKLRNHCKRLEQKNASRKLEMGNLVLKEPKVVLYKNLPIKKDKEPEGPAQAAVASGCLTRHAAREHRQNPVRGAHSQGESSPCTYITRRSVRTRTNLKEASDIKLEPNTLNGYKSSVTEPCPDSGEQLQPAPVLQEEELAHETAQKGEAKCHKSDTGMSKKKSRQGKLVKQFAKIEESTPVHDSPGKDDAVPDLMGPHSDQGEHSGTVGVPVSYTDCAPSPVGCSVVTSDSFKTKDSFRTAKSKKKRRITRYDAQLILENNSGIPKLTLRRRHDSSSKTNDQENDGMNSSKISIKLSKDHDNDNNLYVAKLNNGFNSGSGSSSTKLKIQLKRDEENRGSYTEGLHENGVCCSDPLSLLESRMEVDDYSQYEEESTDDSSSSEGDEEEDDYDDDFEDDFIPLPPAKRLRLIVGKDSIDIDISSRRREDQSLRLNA
N-lysine methyltransferase SMYD2, sequence (Q9NRG4 whole entry): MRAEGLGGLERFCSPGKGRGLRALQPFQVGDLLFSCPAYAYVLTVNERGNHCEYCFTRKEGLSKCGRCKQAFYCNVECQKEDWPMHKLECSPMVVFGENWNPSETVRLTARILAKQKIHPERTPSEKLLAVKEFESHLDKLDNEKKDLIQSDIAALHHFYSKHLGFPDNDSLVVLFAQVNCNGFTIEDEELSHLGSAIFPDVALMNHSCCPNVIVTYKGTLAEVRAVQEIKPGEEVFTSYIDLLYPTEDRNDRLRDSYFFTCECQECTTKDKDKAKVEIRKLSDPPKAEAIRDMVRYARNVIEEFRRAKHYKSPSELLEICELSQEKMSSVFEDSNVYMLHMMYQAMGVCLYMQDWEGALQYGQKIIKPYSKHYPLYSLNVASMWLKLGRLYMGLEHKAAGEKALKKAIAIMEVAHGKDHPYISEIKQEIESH
Histone-lysine N-methyltransferase, H3 lysine-79 specific, sequence (Q8TEK3 whole entry): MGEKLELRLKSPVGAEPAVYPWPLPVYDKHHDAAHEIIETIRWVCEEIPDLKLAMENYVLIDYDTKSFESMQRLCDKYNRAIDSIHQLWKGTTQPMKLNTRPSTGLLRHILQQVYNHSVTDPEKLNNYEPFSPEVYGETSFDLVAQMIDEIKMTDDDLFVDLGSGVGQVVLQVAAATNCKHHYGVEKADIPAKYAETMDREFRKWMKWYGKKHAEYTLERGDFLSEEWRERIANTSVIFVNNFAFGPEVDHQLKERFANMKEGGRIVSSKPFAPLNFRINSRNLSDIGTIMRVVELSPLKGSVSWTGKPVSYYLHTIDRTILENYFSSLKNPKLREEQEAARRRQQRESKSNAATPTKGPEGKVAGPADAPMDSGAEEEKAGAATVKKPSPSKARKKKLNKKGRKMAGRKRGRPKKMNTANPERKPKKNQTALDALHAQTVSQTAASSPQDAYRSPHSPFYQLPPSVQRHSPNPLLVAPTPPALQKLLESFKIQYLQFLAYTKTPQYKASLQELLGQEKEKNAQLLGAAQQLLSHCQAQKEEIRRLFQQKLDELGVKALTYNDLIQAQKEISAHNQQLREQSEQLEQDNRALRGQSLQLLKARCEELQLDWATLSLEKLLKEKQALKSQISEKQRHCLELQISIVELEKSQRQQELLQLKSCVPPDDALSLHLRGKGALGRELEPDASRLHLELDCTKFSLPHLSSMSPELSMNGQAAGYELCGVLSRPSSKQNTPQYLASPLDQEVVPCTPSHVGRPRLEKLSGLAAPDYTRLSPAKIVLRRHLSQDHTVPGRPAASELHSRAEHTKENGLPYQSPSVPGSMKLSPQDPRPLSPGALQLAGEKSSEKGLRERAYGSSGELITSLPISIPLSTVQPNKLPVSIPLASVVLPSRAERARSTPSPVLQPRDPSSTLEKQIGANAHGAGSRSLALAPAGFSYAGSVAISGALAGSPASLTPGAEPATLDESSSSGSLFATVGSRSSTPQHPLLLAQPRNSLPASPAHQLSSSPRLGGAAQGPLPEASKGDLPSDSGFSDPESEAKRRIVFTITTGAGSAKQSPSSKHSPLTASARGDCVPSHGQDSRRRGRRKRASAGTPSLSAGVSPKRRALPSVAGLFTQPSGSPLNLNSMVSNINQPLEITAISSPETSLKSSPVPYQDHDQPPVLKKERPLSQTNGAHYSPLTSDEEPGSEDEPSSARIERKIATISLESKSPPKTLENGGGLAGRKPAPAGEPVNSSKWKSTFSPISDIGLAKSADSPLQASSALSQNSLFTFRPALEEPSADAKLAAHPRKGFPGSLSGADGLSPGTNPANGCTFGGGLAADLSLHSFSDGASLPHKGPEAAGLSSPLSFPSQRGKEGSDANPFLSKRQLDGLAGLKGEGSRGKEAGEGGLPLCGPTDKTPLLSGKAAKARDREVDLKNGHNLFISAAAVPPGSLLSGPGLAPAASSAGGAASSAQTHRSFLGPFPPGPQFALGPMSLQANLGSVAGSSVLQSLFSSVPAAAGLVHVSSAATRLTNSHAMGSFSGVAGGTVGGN
DNA (cytosine-5)-methyltransferase 1, sequence (P26358 whole entry): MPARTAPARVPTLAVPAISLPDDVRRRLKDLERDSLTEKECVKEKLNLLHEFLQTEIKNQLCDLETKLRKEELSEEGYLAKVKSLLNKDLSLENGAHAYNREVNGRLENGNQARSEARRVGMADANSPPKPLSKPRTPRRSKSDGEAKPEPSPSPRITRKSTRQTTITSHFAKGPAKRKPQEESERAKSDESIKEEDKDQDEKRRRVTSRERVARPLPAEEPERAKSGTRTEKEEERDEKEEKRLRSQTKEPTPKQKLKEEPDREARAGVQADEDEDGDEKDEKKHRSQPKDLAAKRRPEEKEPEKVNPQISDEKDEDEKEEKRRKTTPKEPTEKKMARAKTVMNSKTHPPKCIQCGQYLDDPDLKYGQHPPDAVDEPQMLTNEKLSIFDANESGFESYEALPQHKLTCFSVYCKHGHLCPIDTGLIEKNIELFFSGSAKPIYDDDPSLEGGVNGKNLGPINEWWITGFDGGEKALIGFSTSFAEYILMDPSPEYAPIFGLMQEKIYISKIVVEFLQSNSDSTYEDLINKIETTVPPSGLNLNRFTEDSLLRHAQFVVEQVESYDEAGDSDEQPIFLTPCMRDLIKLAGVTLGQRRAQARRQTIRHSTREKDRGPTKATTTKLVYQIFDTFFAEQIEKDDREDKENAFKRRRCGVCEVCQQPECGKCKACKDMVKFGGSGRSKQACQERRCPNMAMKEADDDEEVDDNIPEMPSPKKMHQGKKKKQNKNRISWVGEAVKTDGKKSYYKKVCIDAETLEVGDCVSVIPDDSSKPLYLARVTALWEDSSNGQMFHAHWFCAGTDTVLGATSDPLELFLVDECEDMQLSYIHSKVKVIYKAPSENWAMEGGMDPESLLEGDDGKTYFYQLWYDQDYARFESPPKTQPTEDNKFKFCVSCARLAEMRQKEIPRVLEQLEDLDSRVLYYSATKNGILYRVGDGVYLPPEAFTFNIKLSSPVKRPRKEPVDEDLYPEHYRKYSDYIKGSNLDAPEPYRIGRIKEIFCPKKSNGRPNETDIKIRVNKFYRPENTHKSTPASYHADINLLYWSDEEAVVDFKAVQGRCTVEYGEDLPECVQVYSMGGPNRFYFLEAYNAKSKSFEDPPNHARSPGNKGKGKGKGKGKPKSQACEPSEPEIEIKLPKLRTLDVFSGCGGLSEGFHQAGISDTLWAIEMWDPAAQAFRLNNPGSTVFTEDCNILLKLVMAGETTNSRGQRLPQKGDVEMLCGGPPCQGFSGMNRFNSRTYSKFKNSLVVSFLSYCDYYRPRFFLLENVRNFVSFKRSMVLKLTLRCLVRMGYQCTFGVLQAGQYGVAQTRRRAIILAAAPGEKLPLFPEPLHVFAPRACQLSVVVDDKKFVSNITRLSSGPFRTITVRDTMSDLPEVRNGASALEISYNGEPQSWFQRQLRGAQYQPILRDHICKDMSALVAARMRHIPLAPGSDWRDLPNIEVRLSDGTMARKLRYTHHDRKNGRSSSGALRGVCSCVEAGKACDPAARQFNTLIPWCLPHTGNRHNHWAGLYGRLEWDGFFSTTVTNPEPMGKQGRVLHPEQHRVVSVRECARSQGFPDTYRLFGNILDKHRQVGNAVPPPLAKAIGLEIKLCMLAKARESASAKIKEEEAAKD

`COc1cc2nc(N3CCCC3)nc(NCCCCCN3CCCC3)c2cc1OC`: the 50% inhibitory concentration (IC50) in experiment [1], in experiment [2], in [3], in experiment [4], in experiment [5] and in experiment [6] was above 100 µM throughout. Besides, the IC50 in experiment [7], in experiment [8], in experiment [9], in experiment [10], in experiment [11] and in [12] was above 100 µM throughout. The IC50 in [13] and in [14] was above 100 µM in each case.
Take `COc1cc2nc(N3CCCC3)nc(N(C)CCCCCN3CCCC3)c2cc1OC`: the IC50 (commonly the concentration that gives 50% inhibition) in experiment [15] is above 250 µM; in [16] it was “Not Active”.
In experiment [15], `COc1cc2nc(NC3CCCC3)nc(NCCCCCN3CCCC3)c2cc1OC` had a half-inhibitory concentration (IC50) above 250 µM.
As to `COc1cc2nc(NC3CCCCC3)nc(NCCCCCN3CCCC3)c2cc1OC`, the IC50 in experiment [15] was above 250 µM.
